In ChEMBL document CHEMBL3046733, “Comparative toxicity of selected organophosphate insecticides against resistant and susceptible clones of the greenbug, Schizaphis graminum (Homoptera: aphididae)” (J Agric Food Chem, 2000):
Values after ≈ are worked out from the molar mass of the structure shown.

Experiments:
[1] = system: Schizaphis graminum; assay: Resistance index, ratio of LC50 for organophosphate-resistant clone of Schizaphis graminum OR2 adult or last-instar nymphs to LC50 for organophosphate-susceptible clone of Schizaphis graminum OSS adult or last-instar nymphs; assay type: functional; design: reference not given here
[2] = system: Schizaphis graminum; assay: Resistance index, ratio of LC50 for organophosphate-resistant clone of Schizaphis graminum OR1 adult or last-instar nymphs to LC50 for organophosphate-susceptible clone of Schizaphis graminum OSS adult or last-instar nymphs; assay type: functional; design: reference not given here
[3] = system: Schizaphis graminum; assay: Insecticidal activity against organophosphate-susceptible clone of Schizaphis graminum OSS adult or last-instar nymphs assessed as insect mortality after 8 hr; assay type: functional
[4] = target: Acetylcholinesterase (Schizaphis graminum) (UniProt Q9BMJ1); assay: Resistance index, ratio of bimolecular rate constant Ki for AChE in rganophosphate-resistant clone of Schizaphis graminum OR1 to bimolecular rate constant Ki for AChE in organophosphate-susceptible clone of Schizaphis graminum OSS
[5] = target: T1, Acetylcholinesterase (Schizaphis graminum, UniProt Q9BMJ1); assay: Inhibition of AChE in organophosphate-resistant clone of Schizaphis graminum OR2 adult or last-instar nymphs homogenates assessed as bimolecular rate constant pre-incubated with compound for 2 min at 25 degC before addition of ATC and DTNB solution
Summary of the method: (§1)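 Clones mass-reared on whole sorghum plants (hybrid NC+ 160) at 25 ± 2 °C with a 16:8 h L/D photoperiod. Greenbug AChE was preincubated with an organophosphate oxon inhibitor for 2 min at 25 °C. Residual AChE activity was then measured as a percentage of an inhibitor-free control.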

[6] = target: T1, Acetylcholinesterase; assay: Inhibition of AChE in organophosphate-resistant clone of Schizaphis graminum OR1 adult or last-instar nymphs homogenates assessed as bimolecular rate constant pre-incubated with compound for 2 min at 25 degC before addition of ATC and DTNB solution; summary of the method: as §1
[7] = system: Schizaphis graminum; assay: Insecticidal activity against organophosphate-resistant clone of Schizaphis graminum OR2 adult or last-instar nymphs assessed as insect mortality after 8 hr; assay type: functional; conditions: OR2, 8 h
[8] = target: T1, Acetylcholinesterase; assay: Inhibition of AChE in organophosphate-susceptible clone of Schizaphis graminum OSS adult or last-instar nymphs homogenates assessed as bimolecular rate constant pre-incubated with compound for 2 min at 25 degC before addition of ATC and DTNB solution; summary of the method: as §1
[9] = system: Schizaphis graminum; assay: Insecticidal activity against organophosphate-resistant clone of Schizaphis graminum OR1 adult or last-instar nymphs assessed as insect mortality after 8 hr; assay type: functional; conditions: OR1, 8 h
[10] = target: Acetylcholinesterase (Schizaphis graminum) (UniProt Q9BMJ1); assay: Resistance index, ratio of bimolecular rate constant Ki for AChE in rganophosphate-resistant clone of Schizaphis graminum OR2 to bimolecular rate constant Ki for AChE in organophosphate-susceptible clone of Schizaphis graminum OSS

Chain of Acetylcholinesterase (Schizaphis graminum) (Q9BMJ1 as listed by the source): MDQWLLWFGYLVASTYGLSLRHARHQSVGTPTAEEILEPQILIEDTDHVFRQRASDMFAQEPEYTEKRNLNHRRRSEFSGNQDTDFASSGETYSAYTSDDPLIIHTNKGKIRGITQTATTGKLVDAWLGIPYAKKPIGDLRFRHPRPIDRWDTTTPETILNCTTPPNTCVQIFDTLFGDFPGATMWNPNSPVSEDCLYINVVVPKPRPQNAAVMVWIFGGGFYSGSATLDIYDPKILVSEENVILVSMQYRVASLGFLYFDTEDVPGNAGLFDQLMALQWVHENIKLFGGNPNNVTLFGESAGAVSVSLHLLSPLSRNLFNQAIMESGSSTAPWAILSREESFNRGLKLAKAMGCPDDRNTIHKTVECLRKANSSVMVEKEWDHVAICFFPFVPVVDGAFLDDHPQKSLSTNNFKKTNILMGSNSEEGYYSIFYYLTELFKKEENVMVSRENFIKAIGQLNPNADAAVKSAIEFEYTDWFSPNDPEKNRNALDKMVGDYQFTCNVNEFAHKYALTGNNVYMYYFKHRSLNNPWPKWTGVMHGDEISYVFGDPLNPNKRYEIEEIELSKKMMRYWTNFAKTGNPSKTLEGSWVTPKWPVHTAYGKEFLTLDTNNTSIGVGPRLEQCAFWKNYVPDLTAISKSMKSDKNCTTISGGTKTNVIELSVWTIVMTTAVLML
T1 sequence (Q9BMJ1 whole entry): as the sequence (Q9BMJ1 as listed by the source) above

| SMILES | RatioLC50 [1] | RatioLC50 [2] | LC50 [3] | Ratio [4] | Ki [5] | Ki [6] | LC50 [7] | Ki [8] | LC50 [9] | Ratio [10] |
| --- | --- | --- | --- | --- | --- | --- | --- | --- | --- | --- |
| CNC(=O)CSP(=O)(OC)OC [Omethoate] | 30.6 | 38.9 | 0.21 µg/mL (≈ 0.985 µM) | 3.8 | 0.0222 M⁻¹ s⁻¹ | 0.0207 M⁻¹ s⁻¹ | 6.28 µg/mL (≈ 29.5 µM) | 0.077 M⁻¹ s⁻¹ | 8.01 µg/mL (≈ 37.6 µM) | 3.5 |
| CCOP(=O)(OCC)SCCSCC [demeton S] |  |  |  | 1.3 | 0.0447 M⁻¹ s⁻¹ | 0.0437 M⁻¹ s⁻¹ |  | 0.0575 M⁻¹ s⁻¹ |  | 1.3 |
| COP(=O)(OC)Oc1ccc([N+](=O)[O-])cc1 [DIMETHYL 4-NITROPHENYL PHOSPHATE] |  |  |  | 2.1 | 0.0217 M⁻¹ s⁻¹ | 0.0225 M⁻¹ s⁻¹ |  | 0.0483 M⁻¹ s⁻¹ |  | 2.2 |
| COP(=S)(OC)Oc1ccc([N+](=O)[O-])cc1 [METHYL PARATHIONE] | 41.3 | 11.1 | 0.031 µg/mL (≈ 0.118 µM) |  |  |  | 1.27 µg/mL (≈ 4.83 µM) |  | 0.34 µg/mL (≈ 1.29 µM) |  |
| CCOP(=S)(OCC)SCCSCC [DISULFOTON] | 93.7 | 39.6 | 0.16 µg/mL (≈ 0.583 µM) |  |  |  | 15.1 µg/mL (≈ 55 µM) |  | 6.37 µg/mL (≈ 23.2 µM) |  |
| CCOP(=S)(OCC)Oc1nc(Cl)c(Cl)cc1Cl [CHLORPYRIFOS] | 53.8 | 10.6 | 0.036 µg/mL (≈ 0.103 µM) |  |  |  | 1.96 µg/mL (≈ 5.59 µM) |  | 0.39 µg/mL (≈ 1.11 µM) |  |
| CCOP(=O)(OCC)Oc1ccc([N+](=O)[O-])cc1 [PARAOXON] |  |  |  | 1.8 | 0.012 M⁻¹ s⁻¹ | 0.0135 M⁻¹ s⁻¹ |  | 0.0237 M⁻¹ s⁻¹ |  | 2 |
| CCSCCSP(=O)(OC)OC [demeton-S-methyl] |  |  |  |  | 0.0725 M⁻¹ s⁻¹ | 0.0685 M⁻¹ s⁻¹ |  | 0.101 M⁻¹ s⁻¹ |  |  |
| CCOP(=S)(OCC)Oc1ccc([N+](=O)[O-])cc1 [PARATHION] | 326.9 | 40.8 | 0.2 µg/mL (≈ 0.687 µM) |  |  |  | 64.8 µg/mL (≈ 222 µM) |  | 8.07 µg/mL (≈ 27.7 µM) |  |
